# Source: PubChem
# SIAE primary – human SIAE inhibition, primary screen. actives 0.69% (n = 370,000). inhibition, % at 9.66 µM. Q9HAT2. AID 1053197. SIAE FP-Rh probe binding, fluorescence polarization;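 active means inhibition above a cutoff: mean of compounds within the control limits plus 3 SD of those, cut at about 17% in these data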;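 further: 0% = plate median of compound wells and 100% = probe without SIAE protein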
# UHRF1 binding – UHRF1 methyl-DNA binding inhibition; AID 687016; Q96T88; inhibition, % at 4.4 µM; UHRF1 binding to methylated oligo, TR-FRET; actives 0.75% (n = 370,000); in the data active means inhibition above about 21%;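 further: UHRF1 SRA domain binding a hemimethylated CpG hairpin DNA probe; 0% = median of test compound wells and 100% = reference inhibitor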
# TDP2 absorb – blocks human TDP2 phosphodiesterase activity. O95551. inhibition, % at 12.8 µM. AID 720702. recombinant TDP2, T5PNP hydrolysis, p-nitrophenol absorbance 415 nm. actives 0.34% (n = 370,000);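 active means inhibition above the mean of all tested compounds plus 3 SD, set per campaign, cut at about 25% in these data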;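 further: 0% = DMSO with enzyme and 100% = buffer with substrate but no TDP2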
#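 Material: recombinant human TDP2; quantity: TDP2 enzyme at 120 nM final; medium: Tris-HCl pH 7.5 with MgCl2; compound: single concentration, 12.8 µM nominal, with 1% DMSO; incubation: 2 h enzyme incubation at 37 °C; signal: epi absorbance; measure: percent inhibition; benchmarks: high control without enzyme, low control DMSO plus TDP2; repeats: singlicate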
# PRMT1 inh – inhibitors of human PRMT1; Q99873; recombinant PRMT1, activity-based probe fluorescence polarization; inhibition, % at 2.79 µM; actives 1.3% (n = 370,000); AID 652257;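 active means inhibition above about 21% made by adding two undisclosed values, limit read from the data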
# MBD2 DNA inh – inhibitors of human MBD2 binding to methylated oligonucleotide; Q9UBB5; TR-FRET; inhibition, % at 4.4 µM; actives 0.31% (n = 370,000); AID 686964; in the data active means inhibition above about 13%
# LEDGF integ inh – blocks HIV-1 LEDGF/p75-dependent DNA integration; TR-FRET IN-LEDGF/p75 DNA integration, Eu/Cy5; actives 0.64% (n = 370,000); inhibition, % at 3.7 µM;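 active means inhibition above the screen-wide mean plus 3 SD, cut at about 13% in these data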;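 further: signal is the Cy5 over europium emission ratio at 671 and 618 nm; 0% = plate median of compound wells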
# TDP2 confirm – confirmation of human TDP2 inhibitors. shares compounds with TDP2 absorb. recombinant human TDP2, absorbance read-out. inhibition, % at 12.8 µM. actives 22% (n = 1,100); in the data active means inhibition above about 25%;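 further: 0% = vehicle with enzyme and 100% = no enzyme buffer only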
# Active calls of the source: *; . = no result shown. Sampled rows, rich in hits. Any-hit rate of the full collection: about 3.3%.
SMILES,SIAE primary,UHRF1 binding,TDP2 absorb,PRMT1 inh,MBD2 DNA inh,LEDGF integ inh,TDP2 confirm
O=C(CNC(=O)c1ccc([N+](=O)[O-])cc1)N/N=C/c1c[nH]c2ccccc12,3,-3,27*,-3,-4,3,3
CCOC(=O)CNC(=O)CSc1nnc(C)c(=O)[nH]1,2,2,-1,-2,-1,-2,.
C=CCn1c(SCc2c(F)c(F)c(F)c(F)c2F)nc(O)cc1=O,-6,0,43*,-2,2,1,8
COc1ccc(C(=O)Nc2nc3c(s2)Cc2cc(OC)ccc2-3)cc1,1,-8,32*,4,-4,5,38*
Cc1[nH]n(-c2ccccc2)c(=O)c1/C=N/N(c1ccccc1)c1ccccc1,3,3,40*,10,-5,5,-3
CN1c2ccccc2C(C)(C)C12C=Nc1c(ccc3ccccc13)O2 (stereo not drawn),7,8,33*,1,-2,4,5
CC1=C(C)CC(C(=O)NCc2ccccc2F)C(C(=O)O)C1 (stereo not drawn),-1,0,25*,-5,0,2,11
CC1(C)CC(=O)C2=C(C1)OC(N)=C(C#N)C2c1ccccc1 (stereo not drawn),3,0,68*,-2,1,-1,3
O=C(N1CCC(n2nc(-c3ccccc3)oc2=O)CC1)C1(c2ccccc2)CCCC1,-3,-2,-5,-3,1,3,.
O=S(=O)(Nc1ccc(C(O)(C(F)(F)F)C(F)(F)F)cc1)c1cccs1,-3,0,9,1,2,-2,.
COC(=O)[C@]12C[C@H](CC(=O)N3CCC(c4ccccc4)CC3)C(=O)N(Cc3ccco3)C1=C[C@H](C(C)(C)C)O[C@@H]2C,-1,2,-8,3,2,-2,.
COc1ccc(NC2=C(NCCO)C(=O)c3ccccc3C2=O)cc1,2,11,36*,6,-4,7,34*
CCC[C@H]1[C@@H](NC(=O)c2ccc(OC)cc2)CC[C@@]23CCCN2C(=O)CCC[C@@H]13,2,-1,-1,-3,-2,1,.
O=C(CSc1nc2ccccc2n1Cc1ccccc1Cl)N/N=C\c1cccc(Oc2ccccc2)c1,-6,-1,5,-4,-1,0,.
O=C(CCC(=O)N(CC(=O)NC1CCCC1)c1ccc(F)cc1)Nc1nccs1,-3,0,-6,0,-2,4,.
COCCCN1C(=O)[C@H](CC(=O)N2CCCC2)[C@]2(C(=O)OC)CCCCC=C12,2,-4,11,1,4,-2,.
Nc1cc(S(=O)(=O)O)cc([N+](=O)[O-])c1O,12,81*,50*,19,10,44*,3
CCS(=O)(=O)NCc1ccc2c(c1)cc(C)n2C,-5,-14,8,0,-10,3,.
Nc1ccc2nn(-c3cccc4ccccc34)nc2c1,17,-7,36*,-2,-3,2,36*
Cc1ccccc1CN1CCN(C(=O)c2ccco2)CC1,-1,-1,28*,1,2,1,6
Cc1ccc(SC[C@H](CC(C)C)N2CCN(CCc3ccccc3)CCC2=O)cc1,-1,1,-10,1,-1,3,.
CC(=O)Nc1ccc(S(=O)(=O)N2CCC(NC(=O)C(Cc3cccc(F)c3)NC(C)=O)CC2)cc1 (stereo not drawn),3,-3,28*,-2,-1,3,3
O=C(COc1ccccc1F)Nc1ccc2[nH]c(=O)[nH]c2c1,-4,0,28*,-3,-7,1,6
C=CCOc1cccc(C2C(C(=O)c3ccco3)=C(O)C(=O)N2CCN2CCOCC2)c1 (stereo not drawn),-5,19,41*,7,7,10,-7
